# Reference: ChEMBL document CHEMBL1759915, “Synthesis and anticancer effects of some novel pyrazolo[3,4-d]pyrimidine derivatives by generating reactive oxygen species in human breast adenocarcinoma cells” (Eur J Med Chem, 2011)
# Experiments:
# [1] = tested on: MCF7; experiment: Effect on hydrogen peroxide level in human MCF7 cells assessed per mg protein at 20 ug/ml by Wolf's method after 24 hrs (reference value: 12.50 +/- 1.54 nmol/mg of protein); format: functional
# [2] = tested on: MCF7; experiment: Effect on RNA level in human MCF7 cells assessed per 10 '6 cells at 5 ug/ml after 24 hrs (reference value: 11.50 +/- 0.70 ug/10^6 cells); format: functional
# Summary of the method: (§1)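 After 24 h exposure of MCF-7 cells to compound at 2, 5, 10 or 20 µg/ml at 37 °C, nucleic acids were precipitated from cell homogenates. DNA was extracted and assayed by the Zhou et al. method, and RNA by a kit-derived procedure. Results given per 10⁶ cells as means ± S.E. of four experiments versus untreated control.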
# [3] = tested on: MCF7; experiment: Effect on RNA level in human MCF7 cells assessed per 10 '6 cells at 20 ug/ml after 24 hrs (reference value: 11.50 +/- 0.70 ug/10^6 cells); format: functional; summary of the method: as §1
# [4] = tested on: MCF7; experiment: Effect on hydrogen peroxide level in human MCF7 cells assessed per mg protein at 5 ug/ml by Wolf's method after 24 hrs (reference value: 12.50 +/- 1.54 nmol/mg of protein); format: functional
# [5] = tested on: MCF7; experiment: Effect on RNA level in human MCF7 cells assessed per 10 '6 cells at 10 ug/ml after 24 hrs (reference value: 11.50 +/- 0.70 ug/10^6 cells); format: functional; summary of the method: as §1
# [6] = tested on: MCF7; experiment: Effect on hydrogen peroxide level in human MCF7 cells assessed per mg protein at 10 ug/ml by Wolf's method after 24 hrs (reference value: 12.50 +/- 1.54 nmol/mg of protein); format: functional
# [7] = tested on: MCF7; experiment: Decrease in CAT level in human MCF7 cells; format: functional, cell-based
# [8] = tested on: MCF7; experiment: Effect on glutathione level in human MCF7 cells assessed per mg protein at 20 ug/ml by Ellman method after 24 hrs (reference value: 39.82 +/- 4.20 nmol/mg of protein); format: functional
# [9] = tested on: MCF7; experiment: Effect on SOD level in human MCF7 cells assessed per mg protein at 2 ug/ml after 24 hrs (reference value: 27.61+/- 3.72 U/mg of protein); format: functional
# [10] = tested on: MCF7; experiment: Decrease in glutathione peroxidase level in human MCF7 cells; format: functional, cell-based
# [11] = tested on: MCF7; experiment: Antiproliferative activity against human MCF7 cells after 24 hrs by MTT assay; format: functional, cell-based; settings: for IC50: MCF7, 24 h
# Summary of the method: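 MCF-7 cells (DMEM, 10% heat-inactivated FCS, penicillin/streptomycin, 37 °C, 5% CO2) plated at 0.65 × 10⁵ cells/well and given 24 h to attach. Exposed to compound or cisplatin at 2, 5, 10 or 20 µg/ml for 24 h at 37 °C. MTT added for 4 h, formazan dissolved in DMSO, absorbance read at 570 nm. Viability taken relative to untreated cells and IC50 derived.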
# [12] = tested on: MCF7; experiment: Effect on RNA level in human MCF7 cells assessed per 10 '6 cells at 2 ug/ml after 24 hrs (reference value: 11.50 +/- 0.70 ug/10^6 cells); format: functional; summary of the method: as §1
# [13] = tested on: MCF7; experiment: Effect on glutathione level in human MCF7 cells assessed per mg protein at 10 ug/ml by Ellman method after 24 hrs (reference value: 39.82 +/- 4.20 nmol/mg of protein); format: functional
# [14] = tested on: MCF7; experiment: Effect on glutathione peroxidase level in human MCF7 cells assessed per mg protein at 10 ug/ml after 24 hrs (reference value: 11.20 +/- 1.36 U/mg of protein); format: functional
# [15] = tested on: MCF7; experiment: Effect on glutathione level in human MCF7 cells assessed per mg protein at 2 ug/ml by Ellman method after 24 hrs (reference value: 39.82 +/- 4.20 nmol/mg of protein); format: functional
# [16] = tested on: MCF7; experiment: Increase in SOD level in human MCF7 cells; format: functional, cell-based
# [17] = tested on: MCF7; experiment: Effect on DNA level in human MCF7 cells assessed per 10 '6 cells at 20 ug/ml after 24 hrs (reference value: 6.80 +/- 0.70 ug/10^6 cells); format: functional; summary of the method: as §1
# [18] = tested on: MCF7; experiment: Effect on glutathione peroxidase level in human MCF7 cells assessed per mg protein at 20 ug/ml after 24 hrs (reference value: 11.20 +/- 1.36 U/mg of protein); format: functional
# [19] = tested on: MCF7; experiment: Effect on SOD level in human MCF7 cells assessed per mg protein at 5 ug/ml after 24 hrs (reference value: 27.61+/- 3.72 U/mg of protein); format: functional
# [20] = tested on: MCF7; experiment: Decrease in DNA level in human MCF7 cells assessed per 10 '6 cells after 24 hrs relative to control; format: functional, cell-based; summary of the method: as §1
# [21] = tested on: MCF7; experiment: Effect on glutathione level in human MCF7 cells assessed per mg protein at 5 ug/ml by Ellman method after 24 hrs (reference value: 39.82 +/- 4.20 nmol/mg of protein); format: functional
# [22] = tested on: MCF7; experiment: Effect on DNA level in human MCF7 cells assessed per 10 '6 cells at 2 ug/ml after 24 hrs (reference value: 6.80 +/- 0.70 ug/10^6 cells); format: functional; summary of the method: as §1
# [23] = tested on: MCF7; experiment: Effect on glutathione peroxidase level in human MCF7 cells assessed per mg protein at 5 ug/ml after 24 hrs (reference value: 11.20 +/- 1.36 U/mg of protein); format: functional
# [24] = tested on: MCF7; experiment: Effect on hydrogen peroxide level in human MCF7 cells assessed per mg protein at 2 ug/ml by Wolf's method after 24 hrs (reference value: 12.50 +/- 1.54 nmol/mg of protein); format: functional
# [25] = tested on: MCF7; experiment: Effect on glutathione peroxidase level in human MCF7 cells assessed per mg protein at 2 ug/ml after 24 hrs (reference value: 11.20 +/- 1.36 U/mg of protein); format: functional
# [26] = tested on: MCF7; experiment: Decrease in glutathione level in human MCF7 cells; format: functional, cell-based
# [27] = tested on: MCF7; experiment: Increase in hydrogen peroxide level in human MCF7 cells; format: functional, cell-based
# [28] = tested on: MCF7; experiment: Effect on CAT level in human MCF7 cells assessed per mg protein at 10 ug/ml after 24 hrs (reference value: 7.90+/- 0.67 U/mg of protein); format: functional
# [29] = tested on: MCF7; experiment: Decrease in RNA level in human MCF7 cells assessed per 10 '6 cells after 24 hrs relative to control; format: functional, cell-based; summary of the method: as §1
# [30] = tested on: MCF7; experiment: Effect on DNA level in human MCF7 cells assessed per 10 '6 cells at 10 ug/ml after 24 hrs (reference value: 6.80 +/- 0.70 ug/10^6 cells); format: functional; summary of the method: as §1
# [31] = tested on: MCF7; experiment: Effect on CAT level in human MCF7 cells assessed per mg protein at 20 ug/ml after 24 hrs (reference value: 7.90+/- 0.67 U/mg of protein); format: functional
# [32] = tested on: MCF7; experiment: Effect on CAT level in human MCF7 cells assessed per mg protein at 2 ug/ml after 24 hrs (reference value: 7.90+/- 0.67 U/mg of protein); format: functional
# [33] = tested on: MCF7; experiment: Effect on SOD level in human MCF7 cells assessed per mg protein at 20 ug/ml after 24 hrs (reference value: 27.61+/- 3.72 U/mg of protein); format: functional
# [34] = tested on: MCF7; experiment: Effect on SOD level in human MCF7 cells assessed per mg protein at 10 ug/ml after 24 hrs (reference value: 27.61+/- 3.72 U/mg of protein); format: functional
# [35] = tested on: MCF7; experiment: Effect on CAT level in human MCF7 cells assessed per mg protein at 5 ug/ml after 24 hrs (reference value: 7.90+/- 0.67 U/mg of protein); format: functional
# [36] = tested on: MCF7; experiment: Effect on DNA level in human MCF7 cells assessed per 10 '6 cells at 5 ug/ml after 24 hrs (reference value: 6.80 +/- 0.70 ug/10^6 cells); format: functional; summary of the method: as §1
IC50 [11] [µg/mL],SMILES,Activity [1] [nmol],Activity [2] [µg/10^6 cells],Activity [3] [µg/10^6 cells],Activity [4] [nmol],Activity [5] [µg/10^6 cells],Activity [6] [nmol],Activity [7],Activity [8] [nmol],Activity [9] [U/mg protein],Activity [10],Activity [11],Activity [12] [µg/10^6 cells],Activity [13] [nmol],Activity [14] [U/mg protein],Activity [15] [nmol],Activity [16],Activity [17] [µg/10^6 cells],Activity [18] [U/mg protein],Activity [19] [U/mg protein],also measured
7,Cc1nc(-n2ncc3c(Cl)ncnc32)c2c3c(sc2n1)CCc1ccccc1-3,52.33,7.5,6.5,25.45,6.7,37.85,Dose-dependent effect,25,80.2,Dose-dependent effect,Dose-dependent effect,8.75,27.2,7,35.8,Dose-dependent effect,3.85,6.7,90.6,Activity [20]: Dose-dependent effect; Activity [21]: 29.5 nmol; Activity [22]: 4.85 µg/10^6 cells; Activity [23]: 7.6 U/mg protein; Activity [24]: 28.23 nmol; Activity [25]: 8 U/mg protein; Activity [26]: Dose-dependent effect; Activity [27]: Dose-dependent effect; Activity [28]: 4.2 U/mg protein; Activity [29]: Dose-dependent effect; Activity [30]: 4 µg/10^6 cells; Activity [31]: 3.65 U/mg protein; Activity [32]: 5.8 U/mg protein; Activity [33]: 201 U/mg protein; Activity [34]: 160 U/mg protein; Activity [35]: 4.9 U/mg protein; Activity [36]: 4.46 µg/10^6 cells
9.4,Cc1nc(-n2ncc3c(S[C@@H]4O[C@H](CO)[C@@H](O)[C@H]4O)ncnc32)c2c3c(sc2n1)CCc1ccccc1-3,40.33,8.9,7.22,28.45,7.7,35.85,Dose-dependent effect,30,70.4,Dose-dependent effect,Dose-dependent effect,9.5,33.11,6,43.35,Dose-dependent effect,4.45,5.4,80.2,Activity [20]: Dose-dependent effect; Activity [21]: 40.12 nmol; Activity [22]: 5.35 µg/10^6 cells; Activity [23]: 6.6 U/mg protein; Activity [24]: 21.23 nmol; Activity [25]: 9 U/mg protein; Activity [26]: Dose-dependent effect; Activity [27]: Dose-dependent effect; Activity [28]: 5.7 U/mg protein; Activity [29]: Dose-dependent effect; Activity [30]: 4.86 µg/10^6 cells; Activity [31]: 5.35 U/mg protein; Activity [32]: 6.85 U/mg protein; Activity [33]: 161 U/mg protein; Activity [34]: 110 U/mg protein; Activity [35]: 6 U/mg protein; Activity [36]: 5.16 µg/10^6 cells
8,Cc1nc(-n2ncc3c(=S)[nH]cnc32)c2c3c(sc2n1)CCc1ccccc1-3,46.37,7.9,6.8,21.6,7,30.5,Dose-dependent effect,27,77.9,Dose-dependent effect,Dose-dependent effect,9.11,29.11,7.7,39.9,Dose-dependent effect,4,6.82,85.4,Activity [20]: Dose-dependent effect; Activity [21]: 33.12 nmol; Activity [22]: 5.3 µg/10^6 cells; Activity [23]: 7.9 U/mg protein; Activity [24]: 24.2 nmol; Activity [25]: 8.3 U/mg protein; Activity [26]: Dose-dependent effect; Activity [27]: Dose-dependent effect; Activity [28]: 4.9 U/mg protein; Activity [29]: Dose-dependent effect; Activity [30]: 4.76 µg/10^6 cells; Activity [31]: 4 U/mg protein; Activity [32]: 6.33 U/mg protein; Activity [33]: 181 U/mg protein; Activity [34]: 121 U/mg protein; Activity [35]: 5.36 U/mg protein; Activity [36]: 5 µg/10^6 cells
3,CCSc1ncnc2c1cnn2-c1nc(C)nc2sc3c(c12)-c1ccccc1CC3,80,4.32,3.61,55,4,60.5,Dose-dependent effect,14.8,125,Dose-dependent effect,Dose-dependent effect,5.5,17,3,20.11,Dose-dependent effect,1.82,2.2,150,Activity [20]: Dose-dependent effect; Activity [21]: 19.16 nmol; Activity [22]: 3.8 µg/10^6 cells; Activity [23]: 4.25 U/mg protein; Activity [24]: 35 nmol; Activity [25]: 5.6 U/mg protein; Activity [26]: Dose-dependent effect; Activity [27]: Dose-dependent effect; Activity [28]: 1.76 U/mg protein; Activity [29]: Dose-dependent effect; Activity [30]: 2.76 µg/10^6 cells; Activity [31]: 1.55 U/mg protein; Activity [32]: 3.6 U/mg protein; Activity [33]: 385 U/mg protein; Activity [34]: 360 U/mg protein; Activity [35]: 2.9 U/mg protein; Activity [36]: 3.1 µg/10^6 cells
